Legend:
Adenosine receptor A2a [1] = biological target: T1, Adenosine receptor A2a (Homo sapiens, UniProt P29274); experiment: Displacement of [3H]MSX-2 from recombinant human A2A adenosine receptor expressed in CHO cell membranes at 1 uM measured after 30 mins in presence of adenosine deaminase by liquid scintillation counting method relative to control
Method in brief: (§1)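 Single-point competition binding at human AR subtype membranes, each against its own tritiated radioligand. The test compound is given at 1 μM, and the result is reported as percent inhibition of radioligand binding. The radioligand-specific footnotes give n = 3.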

[2] = biological target: T2, Adenosine receptor A3 (Mus musculus) (UniProt Q61618); experiment: Displacement of [3H]NECA from recombinant mouse A3 adenosine receptor expressed in CHO cell membranes at 1 uM measured after 180 mins in presence of adenosine deaminase by liquid scintillation counting method relative to control
T2 sequence (whole entry): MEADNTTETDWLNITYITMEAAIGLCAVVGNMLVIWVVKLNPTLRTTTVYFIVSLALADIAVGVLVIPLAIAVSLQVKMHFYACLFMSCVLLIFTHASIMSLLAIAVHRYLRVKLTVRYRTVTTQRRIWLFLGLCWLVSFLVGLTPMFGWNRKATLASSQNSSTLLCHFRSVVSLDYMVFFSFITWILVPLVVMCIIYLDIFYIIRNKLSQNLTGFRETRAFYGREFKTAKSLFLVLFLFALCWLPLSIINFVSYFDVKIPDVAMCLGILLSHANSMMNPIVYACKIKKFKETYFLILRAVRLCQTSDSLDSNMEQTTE

Adenosine receptor A1 [3] = biological target: T3, Adenosine receptor A1 (Mus musculus, UniProt Q60612); experiment: Displacement of [3H]CCPA from recombinant mouse A1 adenosine receptor expressed in CHO cell membranes measured after 90 mins in presence of adenosine deaminase by liquid scintillation counting method
T3 sequence (Q60612 whole entry): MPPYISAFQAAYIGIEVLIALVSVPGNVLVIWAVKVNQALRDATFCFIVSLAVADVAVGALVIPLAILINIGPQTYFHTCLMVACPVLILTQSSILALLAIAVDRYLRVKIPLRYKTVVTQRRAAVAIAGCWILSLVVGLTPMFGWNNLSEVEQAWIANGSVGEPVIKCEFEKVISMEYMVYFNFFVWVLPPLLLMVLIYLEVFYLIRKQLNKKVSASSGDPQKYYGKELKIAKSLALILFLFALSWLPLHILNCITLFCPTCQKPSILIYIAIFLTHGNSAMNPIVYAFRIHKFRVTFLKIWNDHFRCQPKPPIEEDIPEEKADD

Homo sapiens [4] = species on record: Homo sapiens; experiment: Selectivity index, ratio of Ki for displacement of [3H]CCPA from recombinant human A1 adenosine receptor expressed in CHO cell membranes to Ki for displacement of [3H]PSB-603 from recombinant human A2B adenosine receptor expressed in CHO cell membranes
Adenosine receptor A1 [5] = biological target: T4, Adenosine receptor A1 (Homo sapiens, UniProt P30542); experiment: Displacement of [3H]CCPA from recombinant human A1 adenosine receptor expressed in CHO cell membranes measured after 90 mins in presence of adenosine deaminase by liquid scintillation counting method
T4 sequence (P30542 whole entry): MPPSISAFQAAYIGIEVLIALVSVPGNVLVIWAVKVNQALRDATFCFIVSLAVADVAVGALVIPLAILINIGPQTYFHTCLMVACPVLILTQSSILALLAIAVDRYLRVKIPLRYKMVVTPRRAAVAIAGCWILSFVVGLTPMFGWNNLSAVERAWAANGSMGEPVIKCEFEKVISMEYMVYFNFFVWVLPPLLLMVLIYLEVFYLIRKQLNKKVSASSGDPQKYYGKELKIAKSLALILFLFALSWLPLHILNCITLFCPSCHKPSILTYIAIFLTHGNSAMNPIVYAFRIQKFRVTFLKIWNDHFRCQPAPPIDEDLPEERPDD
Method in brief: (§2)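 Competition binding on membranes of cells recombinantly expressing the human receptor (CHO or HEK cells), with tritiated radioligand per subtype: [3H]PSB-603 for A2B, [3H]MSX-2 for A2A, [3H]CCPA for A1, [3H]PSB-11 for A3. Ki ± SEM from n = 3, some from extrapolated curves. Weak binders are reported as % inhibition of radioligand binding at 1 μM.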

Adenosine receptor A3 [6] = biological target: T5, Adenosine receptor A3 (Mus musculus, UniProt Q61618); experiment: Displacement of [3H]NECA from recombinant mouse A3 adenosine receptor expressed in CHO cell membranes measured after 180 mins in presence of adenosine deaminase by liquid scintillation counting method
T5 sequence (Q61618 whole entry): T2 sequence (whole entry)

Homo sapiens [7] = species on record: Homo sapiens; experiment: Selectivity index, ratio of Ki for displacement of [3H]PSB-11 from recombinant human A3 adenosine receptor expressed in CHO cell membranes to Ki for displacement of [3H]PSB-603 from recombinant human A2B adenosine receptor expressed in CHO cell membranes
[8] = biological target: T6, Adenosine receptor A1 (Homo sapiens) (UniProt P30542); experiment: Displacement of [3H]CCPA from recombinant human A1 adenosine receptor expressed in CHO cell membranes at 1 uM measured after 90 mins in presence of adenosine deaminase by liquid scintillation counting method relative to control; method in brief: as §1
T6 sequence (whole entry): T4 sequence (P30542 whole entry)

Adenosine receptor A2b = biological target: T7, Adenosine receptor A2b (Homo sapiens, UniProt P29275); experiment: Displacement of [3H]PSB-603 from recombinant human A2B adenosine receptor expressed in CHO cell membranes measured after 75 mins in presence of adenosine deaminase by liquid scintillation counting method; method in brief: as §2
T7 sequence (P29275 whole entry): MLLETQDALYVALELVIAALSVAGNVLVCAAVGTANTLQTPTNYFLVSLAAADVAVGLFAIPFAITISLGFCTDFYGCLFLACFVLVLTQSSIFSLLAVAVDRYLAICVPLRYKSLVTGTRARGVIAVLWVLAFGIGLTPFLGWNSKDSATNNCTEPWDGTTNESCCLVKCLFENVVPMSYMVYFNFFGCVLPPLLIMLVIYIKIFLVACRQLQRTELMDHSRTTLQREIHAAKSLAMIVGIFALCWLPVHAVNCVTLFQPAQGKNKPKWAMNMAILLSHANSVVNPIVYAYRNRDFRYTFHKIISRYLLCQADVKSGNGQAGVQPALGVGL

Adenosine receptor A2a [9] = biological target: T1, Adenosine receptor A2a; experiment: Displacement of [3H]MSX-2 from recombinant human A2A adenosine receptor expressed in CHO cell membranes measured after 30 mins in presence of adenosine deaminase by liquid scintillation counting method; method in brief: as §2
[10] = biological target: T8, Adenosine receptor A2b (Homo sapiens) (UniProt P29275); experiment: Competitive antagonist activity at recombinant human A2B adenosine receptor expressed in CHO cells assessed as reduction in NECA-induced […] cAMP accumulation preincubated for 10 mins followed by NECA stimulation for 15 mins […] and measured after 15 mins; assay type: functional, cell-based
T8 sequence (whole entry): T7 sequence (P29275 whole entry)

Adenosine receptor A3 [11] = biological target: T9, Adenosine receptor A3 (Homo sapiens, UniProt P0DMS8); experiment: Displacement of [3H]PSB-11 from recombinant human A3 adenosine receptor expressed in CHO cell membranes measured after 45 mins in presence of adenosine deaminase by liquid scintillation counting method; method in brief: as §2
T9 sequence (P0DMS8 whole entry): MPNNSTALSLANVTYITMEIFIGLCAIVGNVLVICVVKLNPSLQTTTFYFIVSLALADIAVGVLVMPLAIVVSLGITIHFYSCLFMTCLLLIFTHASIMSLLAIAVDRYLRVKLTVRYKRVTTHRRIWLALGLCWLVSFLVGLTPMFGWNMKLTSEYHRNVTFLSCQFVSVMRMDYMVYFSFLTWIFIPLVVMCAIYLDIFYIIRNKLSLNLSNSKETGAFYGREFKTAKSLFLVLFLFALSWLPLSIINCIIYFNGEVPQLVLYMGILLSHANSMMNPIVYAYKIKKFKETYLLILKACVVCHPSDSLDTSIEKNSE

T1 sequence (P29274 whole entry): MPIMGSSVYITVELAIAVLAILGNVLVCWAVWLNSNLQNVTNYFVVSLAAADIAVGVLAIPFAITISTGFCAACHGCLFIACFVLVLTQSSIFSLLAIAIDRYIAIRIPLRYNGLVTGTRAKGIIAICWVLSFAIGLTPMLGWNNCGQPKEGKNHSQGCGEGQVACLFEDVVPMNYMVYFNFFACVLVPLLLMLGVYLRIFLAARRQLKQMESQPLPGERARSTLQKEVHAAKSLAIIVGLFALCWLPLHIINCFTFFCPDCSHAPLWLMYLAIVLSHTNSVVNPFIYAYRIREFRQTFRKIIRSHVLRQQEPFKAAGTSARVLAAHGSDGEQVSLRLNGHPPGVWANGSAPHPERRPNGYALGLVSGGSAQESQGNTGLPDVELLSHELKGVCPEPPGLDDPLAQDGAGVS

Structure (SMILES) | inhibition (Adenosine receptor A2a [1]) [%] | inhibition [2] [%] | Ki (Adenosine receptor A1 [3]) [nM] | Ratio Ki (Homo sapiens [4]) | Ki (Adenosine receptor A1 [5]) [nM] | Ki (Adenosine receptor A3 [6]) [nM] | Ratio Ki (Homo sapiens [7]) | inhibition [8] [%] | Ki (Adenosine receptor A2b) [nM] | Ki (Adenosine receptor A2a [9]) [nM] | Kb [10] [nM] | Ki (Adenosine receptor A3 [11]) [nM]
CCCn1c(=O)[nH]c2nc(-c3ccc(S(=O)(=O)N4CCN(c5ccc(Br)cc5)CC4)cc3)[nH]c2c1=O | 33 | 8 | > 1000 | > 12000 | > 1000 | > 1000 | > 12000 | 13 | 0.0835 | > 1000 | 0.0598 | > 1000
CCCn1c(=O)c2[nH]c(-c3ccc(S(=O)(=O)N4CCN(c5ccc(Cl)cc5)CC4)cc3)nc2n(C)c1=O | 33 | -0.833 | 1520 | > 520 | > 1000 | > 1000 | > 520 | 22 | 1.91 | > 1000 | 1.61 | > 1000
CCCn1c(=O)[nH]c2nc(-c3ccc(S(=O)(=O)N4CCN(c5cccc(F)c5)CC4)cc3)[nH]c2c1=O | 38 | -2 | > 300 | > 1580 | > 1000 | > 1000 | > 1580 | 34 | 0.632 | > 1000 | 0.167 | > 1000

Reference: ChEMBL document CHEMBL4346653, “A2B Adenosine Receptor Antagonists with Picomolar Potency” (J Med Chem, 2019)
